Results on eleven compounds are retold here after ChEMBL document CHEMBL3046420, “A new antifungal and cytotoxic C-methylated flavone glycoside from Picea neoveitchii” (2012).

Common to all, as to assay type: functional
One assay has as its system Athelia rolfsii. The assay is described as follows: Antifungal activity against Athelia rolfsii assessed as mycelial growth inhibition at 100 ug/disk after 2 to 4 days by disk diffusion method relative to control. Conditions: Agroathelia rolfsii; for zone of inhibition at 100 µg/disc: read-out: DIZ; for inhibition of growth at 100 µg/disc: read-out: GI. The procedure, abridged:
(§1)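 Disc diffusion on PDA in 90 mm Petri plates. Sterile 5 mm filter paper discs were loaded with 10 µL of a 10 mg/mL MeOH solution, air-dried and set at the plate centre. Four 5 mm fungal plugs were placed inverted 20 mm from the disc. Plates were incubated at 29 °C for 2–4 days, until growth in the MeOH blank reached the centre. The inhibitory zone was measured in mm and expressed as % of the carbendazim zone. Triplicate.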
(A growth-free zone around the sample is the usual read-out of agar diffusion tests.)

The test system of another assay is Pyricularia grisea. The assay is described as follows: Antifungal activity against Magnaporthe grisea assessed as mycelial growth inhibition at 100 ug/disk after 2 to 4 days by disk diffusion method relative to control. Conditions: for zone of inhibition at 100 µg/disc: read-out: DIZ; for inhibition of growth at 100 µg/disc: read-out: GI. Put shortly: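 Modified disc diffusion on PDA in 90 mm plates. Each 5 mm filter disc was loaded with 10 µL of a 10 mg/mL MeOH solution, air-dried and placed at the plate centre. Four 5 mm fungal plugs were set 20 mm from the disc. MeOH discs served as blank and carbendazim as positive control. Plates were incubated at 29 °C for 2–4 days. Inhibition zone (mm) was expressed as % of the carbendazim zone. Triplicate.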

Another assay concerns Thielaviopsis paradoxa. The assay is described as follows: Antifungal activity against Ceratocystis paradoxa assessed as mycelial growth inhibition at 100 ug/disc after 2 to 4 days by disk diffusion method relative to control. The following applies: for zone of inhibition at 100 µg/disc: read-out: DIZ; for inhibition of growth at 100 µg/disc: read-out: GI. The procedure, abridged:
as §1

Assay [1] is described as follows: Cytotoxicity against Spodoptera litura cells assessed as growth inhibition at 20 mg/L after 24 hr by MTT assay relative to control. Conditions: read-out: GI. Put shortly:
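SL cells were grown in Grace's insect medium with 9% newborn calf serum at 27.5 °C and used in log phase. Cells were seeded in 96-well plates for 24 h, then exposed for 24 h to compound (DMSO stock diluted in medium); controls got 0.5% DMSO. MTT (0.5 mg/mL) was added for 4 h, formazan dissolved in DMSO, and A570 read. Three separate experiments.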

A further assay concerns Alternaria mali. Nature of the assay: Antifungal activity against Alternaria mali assessed as mycelial growth inhibition at 100 ug/disk after 2 to 4 days by disk diffusion method relative to control. The following applies: for zone of inhibition at 100 µg/disc: read-out: DIZ; for inhibition of growth at 100 µg/disc: read-out: GI. Put shortly:
as §1

Molecules are shown by their SMILES.

In the case of `O=c1c(O[C@@H]2O[C@H](CO)[C@@H](O)[C@H](O)[C@H]2O)c(-c2ccc(O[C@@H]3O[C@H](CO)[C@@H](O)[C@H](O)[C@H]3O)cc2)oc2cc(O)cc(O)c12`, the zone of inhibition at 100 µg/disc was 3.7 mm in the assay with Athelia rolfsii, 0 mm in the assay on Pyricularia grisea, 0 mm in the assay on Thielaviopsis paradoxa and 2.4 mm with Alternaria mali. The inhibition of growth at 100 µg/disc in the assay with Athelia rolfsii was 31.9%; in the assay with Pyricularia grisea, 0%; in the assay with Thielaviopsis paradoxa, 0%; in the assay on Alternaria mali, 24.2%. The inhibition of growth at 20 µg/mL in assay [1] was found to be 23.1%.
For `COc1c(-c2ccc(O)cc2)oc2c(O[C@@H]3O[C@H](CO)[C@@H](O)[C@H](O)[C@H]3O)c(O)c(C)c(O)c2c1=O`, the zone of inhibition at 100 µg/disc came to 9.4 mm in the assay with Athelia rolfsii, 7.6 mm in the assay on Pyricularia grisea, 6.2 mm with Thielaviopsis paradoxa and 7.2 mm in the assay on Alternaria mali. Further, the inhibition of growth at 100 µg/disc with Athelia rolfsii came to 81%; in the assay with Pyricularia grisea it was 40.9%; in the assay on Thielaviopsis paradoxa it was 24.1%; in the assay with Alternaria mali it was 72.7%. In addition, the inhibition of growth at 20 µg/mL in assay [1] amounted to 62.5%.
For the compound `COc1c(-c2ccc(O[C@@H]3O[C@H](CO)[C@@H](O)[C@H](O)[C@H]3O)cc2)oc2c(O[C@@H]3O[C@H](CO)[C@@H](O)[C@H](O)[C@H]3O)c(O)c(C)c(O)c2c1=O`, the zone of inhibition at 100 µg/disc with Athelia rolfsii worked out at 4.8 mm; in the assay on Pyricularia grisea it was 5.7 mm; in the assay with Thielaviopsis paradoxa it was 0 mm; in the assay on Alternaria mali, 4.3 mm. The inhibition of growth at 100 µg/disc came out at 41.4% in the assay with Athelia rolfsii, 30.6% in the assay with Pyricularia grisea, 0% in the assay on Thielaviopsis paradoxa and 43.4% in the assay with Alternaria mali. For the same compound, the inhibition of growth at 20 µg/mL in assay [1] turned out to be 64.4%.
With `O=c1cc(-c2ccc(O)cc2)oc2cc(O[C@@H]3O[C@H](CO)[C@@H](O)[C@H](O)[C@H]3O)cc(O)c12` [APIGETRIN], the zone of inhibition at 100 µg/disc worked out at 4.8 mm in the assay with Athelia rolfsii, 3.3 mm in the assay with Pyricularia grisea, 0 mm in the assay with Thielaviopsis paradoxa and 5.8 mm in the assay with Alternaria mali. Besides, the inhibition of growth at 100 µg/disc in the assay with Athelia rolfsii is 41.4%; in the assay on Pyricularia grisea, 17.7%; in the assay with Thielaviopsis paradoxa, 0%; with Alternaria mali, 58.6%. The inhibition of growth at 20 µg/mL in assay [1] stood at 7.8%.
With `COC(=O)Nc1nc2ccccc2[nH]1` [CARBENDAZIM], the zone of inhibition at 100 µg/disc with Athelia rolfsii was 11.6 mm; in the assay with Pyricularia grisea, 18.6 mm; in the assay on Thielaviopsis paradoxa, 25.7 mm; in the assay with Alternaria mali it was 9.9 mm. Further, the inhibition of growth at 100 µg/disc in the assay on Athelia rolfsii, in the assay on Pyricularia grisea, in the assay with Thielaviopsis paradoxa and with Alternaria mali was 100% in each case.
Turning to `COc1cc(CCCO)ccc1O[C@@H]1O[C@H](CO)[C@@H](O)[C@H](O)[C@H]1O` [DIHYDROCONIFERIN], the zone of inhibition at 100 µg/disc turned out to be 0 mm in the assay on Athelia rolfsii, 8.6 mm in the assay with Pyricularia grisea, 0 mm with Thielaviopsis paradoxa and 3.1 mm in the assay with Alternaria mali. For the same compound, the inhibition of growth at 100 µg/disc in the assay with Athelia rolfsii was 0%; in the assay on Pyricularia grisea it was 46.2%; in the assay with Thielaviopsis paradoxa, 0%; in the assay with Alternaria mali, 31.3%. Further, the inhibition of growth at 20 µg/mL in assay [1] worked out at 4%.
As to `C[C@@H]1O[C@@H](OC[C@H]2O[C@@H](OC(=O)/C=C/c3ccccc3)[C@H](O)[C@@H](O)[C@@H]2O)[C@H](O)[C@H](O)[C@H]1O` [GLEDITSCHIASIDE A], the zone of inhibition at 100 µg/disc in the assay with Athelia rolfsii, in the assay with Pyricularia grisea, in the assay with Thielaviopsis paradoxa and in the assay on Alternaria mali was 0 mm each time. For the same compound, the inhibition of growth at 100 µg/disc in the assay with Athelia rolfsii, in the assay on Pyricularia grisea, in the assay on Thielaviopsis paradoxa and in the assay with Alternaria mali was 0% in each case. The inhibition of growth at 20 µg/mL in assay [1] was found to be 62.2%.
Turning to `COc1cc([C@H]2Oc3c(O)cc(CCCO)cc3[C@@H]2CO)ccc1O[C@@H]1O[C@@H](C)[C@H](O)[C@@H](O)[C@H]1O` [MASSONIANOSIDE B], the zone of inhibition at 100 µg/disc in the assay with Athelia rolfsii is 0 mm; with Pyricularia grisea, 7 mm; with Thielaviopsis paradoxa it was 5.6 mm; in the assay with Alternaria mali it was 8.8 mm. Further, the inhibition of growth at 100 µg/disc with Athelia rolfsii was 0%; with Pyricularia grisea, 37.6%; in the assay with Thielaviopsis paradoxa it was 21.8%; in the assay with Alternaria mali it was 88.9%. The inhibition of growth at 20 µg/mL in assay [1] was 17.9%.
Turning to `C=C(C)[C@H]1Cc2c(ccc3c2O[C@@H]2COc4cc(OC)c(OC)cc4[C@@H]2C3=O)O1` [ROTENONE], the inhibition of growth at 20 µg/mL in assay [1] worked out at 74.4%.
Take `O=c1ccc2ccc(O[C@@H]3O[C@H](CO)[C@@H](O)[C@H](O)[C@H]3O)cc2o1` [SKIMMIN]: the zone of inhibition at 100 µg/disc amounted to 2.8 mm in the assay with Athelia rolfsii, 0 mm in the assay with Pyricularia grisea, 1.5 mm in the assay with Thielaviopsis paradoxa and 0 mm with Alternaria mali. Further, the inhibition of growth at 100 µg/disc in the assay on Athelia rolfsii was determined as 24.1%; in the assay with Pyricularia grisea, 0%; in the assay with Thielaviopsis paradoxa, 5.8%; in the assay on Alternaria mali it was 0%. In addition, in assay [1], the inhibition of growth at 20 µg/mL is 15.3%.
Regarding `O=C(/C=C/c1ccc(O)cc1)OC[C@H]1O[C@@H](Oc2c(-c3ccc(O)cc3)oc3cc(O)cc(O)c3c2=O)[C@H](O)[C@@H](O)[C@@H]1O` [TILIROSIDE], the zone of inhibition at 100 µg/disc with Athelia rolfsii was found to be 2.6 mm; in the assay with Pyricularia grisea, 0 mm; in the assay on Thielaviopsis paradoxa, 7.1 mm; in the assay with Alternaria mali, 5.5 mm. In addition, the inhibition of growth at 100 µg/disc in the assay on Athelia rolfsii came out at 22.4%; in the assay with Pyricularia grisea it was 0%; with Thielaviopsis paradoxa, 27.6%; in the assay with Alternaria mali, 55.6%. Further, in assay [1], the inhibition of growth at 20 µg/mL came out at 65%.
